Screens (PubChem BioAssay)
A selection: hits, their analogues and other compounds. The true share with any hit is near 1.3%.
procasp7 counter: procaspase-7 activators, primary screen, counter-screen for procaspase-3 activator project, biochemical, absorbance, HTS, human. activation, % at 8.5 µM. actives 0.093% (n = 330,000). Caspase-7 (Homo sapiens), P55210. recombinant procaspase-7, Ac-DEVD-pNA absorbance 405 nm; D23A/D198A/D206A triple mutant, cannot self-cleave; scale: DMSO 0, 5 µM enzyme 100. AID 463210, 2010;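 active = percent activation above the screen-wide mean plus 3 SD, cut at about 25% in these data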
Target sequence (P55210 whole entry D23A/D198A/D206A): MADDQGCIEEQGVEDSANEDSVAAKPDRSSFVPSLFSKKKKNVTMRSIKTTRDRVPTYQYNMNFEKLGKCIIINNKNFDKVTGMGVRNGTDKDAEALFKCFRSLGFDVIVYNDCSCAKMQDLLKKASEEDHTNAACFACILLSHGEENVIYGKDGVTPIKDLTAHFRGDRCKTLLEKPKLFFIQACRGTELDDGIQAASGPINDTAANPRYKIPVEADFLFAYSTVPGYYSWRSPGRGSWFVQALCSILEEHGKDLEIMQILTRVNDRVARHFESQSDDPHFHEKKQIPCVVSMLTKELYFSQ
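Assay system: Uncleavable procaspase-7 mutant enzyme / Input: 2 µM procaspase-7 mutant as dispensed / Dosing: single nominal 8.5 µM compound dose, 0.8% DMSO final / Timing: 1 h enzyme–compound preincubation and 2 h substrate reaction, both 25 °C / Detection: p-Nitroaniline absorbance at 405 nm, read at 0 and 120 min / Replication: singlicate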
CHT PAM: CHT positive allosteric modulators, primary screen, cell-based, membrane potential dye, choline EC20; High affinity choline transporter 1 (Homo sapiens), Q9GZV3; CHT-expressing cells; stronger effect = higher value; LV-AA mutant CHT in HEK293 cells; B-score at 10 µM; actives 0.49% (n = 310,000);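 active = initial fluorescence not abnormally high and integrated response B-score, plate-corrected, over 3 SD above library mean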
CHT inh: inhibitors of human choline transporter CHT. High affinity choline transporter 1 (Homo sapiens), Q9GZV3. CHT-expressing cells, membrane potential dye, choline response; stronger effect = lower value. B-score at 10 µM. actives 0.86% (n = 310,000);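 active = B-score over 3 SD under the library average, and starting fluorescence ratio not unusually high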;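 note: choline stimulus applied at its EC90 after an EC20 pre-addition; B-score computed on integrated fluorescence ratio after choline addition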
proCasp3 act: activators of human procaspase-3 D3A mutant, primary screen, biochemical, absorbance, PC-3 D3A mutant, single concentration. actives 0.11% (n = 330,000). activation, % at 8.5 µM. recombinant procaspase-3 D3A, Ac-DEVD-pNA absorbance 405 nm;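 active = activation above the mean of all tested compounds plus 3 SD, cut at about 21% in these data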;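 note: 0% = DMSO alone and 100% = DMSO wells spiked with extra 5 µM PC-3 D3A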
Target sequence (P42574 whole entry D9A/D28A/D175A): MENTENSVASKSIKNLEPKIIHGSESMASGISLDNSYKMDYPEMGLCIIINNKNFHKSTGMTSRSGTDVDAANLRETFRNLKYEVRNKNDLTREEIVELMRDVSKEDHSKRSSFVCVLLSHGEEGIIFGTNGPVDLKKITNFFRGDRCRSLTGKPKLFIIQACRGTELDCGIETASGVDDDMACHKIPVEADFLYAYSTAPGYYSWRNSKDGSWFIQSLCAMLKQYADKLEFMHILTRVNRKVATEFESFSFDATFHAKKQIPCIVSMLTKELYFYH
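Assay system: Procaspase-3 D3A mutant, all three cleavage aspartates alanine. Buffer or medium: Zinc-free HEPES saline buffer with Triton X-100. Times: 1 h compound preincubation, 2 h substrate hydrolysis at 25 °C. Measured by: 405 nm absorbance of p-nitroaniline, reads at 0 and 120 min. Read-out basis: percent activation relative to control range. Replicates: singlicate.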
CHT act confirm: CHT activators, confirmation, cell-based, membrane potential dye, duplicate. shares compounds with CHT PAM. CHT-expressing cells, membrane potential dye fluorescence (FDSS); % of choline EC20–EC90 response window; HEK293 expressing CHT LV-AA mutant; choline added at its EC20. activation, % at 10 µM. actives 91% (n = 2,500);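 active = primary screen active, with duplicate mean activation above negative control mean plus 3 SD, cut at about 11% in these data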
HEK293 MP dye: membrane potential response in parental HEK293 cells, counter-screen for CHT activator project, cell-based, membrane potential dye | shares compounds with CHT PAM | membrane potential dye fluorescence (FDSS); measured after EC20 choline addition | ratio readout change at 10 µM, hits read low | actives 62% (n = 2,500);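 active = duplicate-averaged ratio beyond 3 SD from buffer wells, up or down, though filed actives are nearly all decreases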
Numbers without * were called inactive; i = inactive; . = no result given.

SMILES	procasp7 counter	CHT PAM	CHT inh	proCasp3 act	CHT act confirm	HEK293 MP dye
COC(=O)c1ccc(C)c(NS(=O)(=O)c2ccc(OC)cc2)c1	3.6	8.12*	i	-9.2	47.6*	i
c1ccc(-c2nc(N3CCOCC3)c3ccccc3n2)nc1	-10.9	10*	i	-11.0	69.4*	-82.9*
Cc1nc(N)c(CC(Br)CBr)c(Cl)n1 (stereo unspecified)	2.0	i	i	3.0	.	.
NC(N)=NC(=O)c1nc(Cl)c(N)nc1N	1.8	7.16*	i	-3.4	18.1*	-41*
FC(F)(F)COc1cc(-c2nnc(SCc3ccccc3)n2Cc2ccco2)cc(OCC(F)(F)F)n1	0.7	9.16*	i	-4.9	23.6*	i
Cc1cc(NC(=O)CCC(=O)N(Cc2ccco2)C2(C(=O)NC3CCCCC3)CCCC(C)C2)no1 (stereo unspecified)	-5.4	i	i	-9.2	18.6*	i
NC(=O)c1ccsc1NC(=O)c1ccc([N+](=O)[O-])o1	-6.1	.	.	-2.3	.	.
COc1ccc(C(=O)NCCc2nnc3ccc(SCC(=O)N4CCCCC4)nn23)cc1	-1.4	i	i	1.2	.	.
CC(C)n1cnc2c(Nc3cccc(Cl)c3)nc(NCCCO)nc21	-2.0	i	i	-0.2	8.8	i
COc1ccc(S(=O)(=O)Nc2ccc3c(c2)C(=O)N([C@H](C)CO)C[C@H](C)[C@@H](CN(C)C(=O)Nc2ccc(C(F)(F)F)cc2)O3)cc1	7.6	.	.	-8.2	.	.
CCC(OC(=O)CNS(=O)(=O)c1ccccc1)C(=O)c1ccccc1 (stereo unspecified)	1.6	i	i	3.5	.	.
C=CC[n+]1ccc2ccccc2c1C	1.3	7.74*	i	-6.8	64.7*	-60.7*
Cc1cc(C)nc(NNC(=O)c2ccccc2O)n1	7.7	i	i	6.6	.	.
Cc1cc(=S)n(-c2ccccc2)n1C	0.5	6.97*	i	0.8	7.5	i
Cc1ccc2nc(-c3cccnc3)cc(C(=O)Nc3ccc(F)cc3C)c2c1	-1.2	i	i	7.3	.	.
COC(=O)CNC(c1ccccc1)c1cc(C)ccc1NC(=O)c1cccc(Cl)c1 (stereo unspecified)	9.4	6.89*	i	-3.2	42.8*	i
CC(=O)Oc1ccccc1/C=C/c1ccc2ccccc2[n+]1C	-13.0	6.85*	i	6.2	47.7*	-41.9*
CCCCc1ccc(NC(=O)CSc2nc(=O)n(CCN3CCOCC3)c3c2CCC3)cc1	2.5	i	i	-6.4	.	.
CCc1cccc(N(C(=O)c2csnn2)C(C(=O)NC2CCCCC2)c2ccncc2)c1 (stereo unspecified)	6.3	i	i	0.9	.	.
CCOC(=O)C[C@H]1c2cc(C(F)(F)F)ccc2S(=O)(=O)N1Cc1ccccc1	11.0	i	i	-5.4	7.2	i
Cc1cccc2c(=O)cc(C)n(CC(=O)N3CCCCC3)c12	-2.4	7.58*	i	3.2	61.6*	-70.2*
COc1cccc(NC(=O)COC(=O)C2CC3CCCC(C2)C3=O)c1 (stereo unspecified)	5.3	.	.	3.7	.	.
COc1cc(/C=C2\SC(=S)N(NC(=O)c3ccc(O)c(OC)c3)C2=O)ccc1O	-11.6	i	i	-10.9	.	.
COc1ccc(S(=O)(=O)N(C)C[C@H]2Oc3c(NS(=O)(=O)c4cn(C)cn4)cccc3C(=O)N([C@H](C)CO)C[C@@H]2C)cc1	4.0	.	.	-1.6	.	.
Cc1ccc2c(c1)sc1nc(=O)ccn12	1.8	i	i	-5.7	40.5*	-38.1*
SMILES	procasp7 counter	CHT PAM	CHT inh	proCasp3 act	CHT act confirm	HEK293 MP dye
CCCCNC(=O)COCc1cc(-c2ccc3c(c2)OCO3)on1	13.6	10.4*	i	-6.0	28.7*	i
CCC(C)NC(=O)CCC(=O)Nc1ccc2nc(N3CCOCC3)cc(C)c2c1 (stereo unspecified)	16.5	7.94*	i	-1.7	59.2*	-59.1*
COc1ccc(CN2CCc3c([nH]c4ccccc34)C2)c(OC)c1C	-6.7	i	i	-0.6	32.1*	i
O=C(COc1ccccc1Cc1ccccc1)Nc1cccnc1	-9.2	.	.	4.9	.	.
Cc1cccc(NC(=O)/C(=C\c2ccco2)NC(=O)c2cccs2)c1	-1.4	i	i	-4.7	.	.
Cn1c(C(=O)NCCN2CCOCC2)cc2c(=O)n(C)c3ccccc3c21	2.4	i	i	8.4	.	.
Cc1nc2c(C)cccc2c2c1CCN2c1ccccc1F	3.8	i	i	0.2	46.7*	-53.8*
COC(=O)c1c(NC(NC(=O)c2ccccc2)(C(F)(F)F)C(F)(F)F)sc2c1CCN(C)C2	5.0	7.19*	i	-1.8	69.5*	-58.6*
Cc1ccsc1C(=O)Nc1ccc(O)c(-c2nc3ccccc3s2)c1	8.7	i	i	10.0	.	.
c1ccc(CN2c3ccccc3-c3nc4ccccc4n3C2c2ccccn2)cc1 (stereo unspecified)	13.5	6.42*	i	6.7	52.2*	i
C[C@@H](NC(=O)c1[nH]cnc1C(=O)Nc1cccc(Cl)c1)c1ccccc1	6.9	.	.	8.2	.	.
CCN(CC)CCNC(=O)COc1ccc(OC)cc1	-0.1	i	i	6.6	.	.
CCOC(=O)N1CCC(N2Cc3cccc(C(=O)NCC4CCN(CC(C)C)C4)c3C2=O)CC1 (stereo unspecified)	11.5	6.28*	i	0.5	52.5*	-33.7*
CCOc1ccc(-c2nnc(-c3cccnc3)o2)cc1OCC	4.7	i	i	2.8	32.5*	-27*
COc1ccc(NC(=O)CC2C(=O)N(C)C(=S)N2Cc2ccc3c(c2)OCO3)cc1 (stereo unspecified)	15.1	i	i	-10.0	.	.
